The source made the active and inactive calls. The rule behind the calls is not given here.
Experiments:
NCI-H460 [1] = assay: Cell cycle arrest in human NCI-H460 cells assessed as accumulation at G1-phase at 5 uM after 48 hrs by propidium iodide staining based flow cytometric method (reference value: 75.84%); format: functional
[2] = Cytotoxicity against human HeLa/TR cells after 48 hrs by MTT assay; format: functional, cell-based
How it was run: (§1)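 Log-phase cells were seeded at about 1 × 10⁵ cells/mL in 96-well plates and allowed to settle 12 h at 37 °C in 5% CO₂. Compounds were added at five concentrations for 48 h. Absorbance was read at dual wavelength 570/630 nm. Survival was expressed as a percentage of control, and IC50 was calculated by the Bliss method (n = 5). Each test was run in triplicate.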

NCI-H460 [3] = assay: Induction of apoptosis in human NCI-H460 cells assessed as increase in cleaved caspase-9 expression at 5 to 10 uM after 48 hrs by Western blot method; format: functional, cell-based
How it was run: (§2)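 NCI-H460 cells were treated 48 h at various concentrations. Cells were washed in ice-cold PBS and lysed on ice for 20 min, and lysates were spun at 20000 g and 4 °C for 5 min. Protein was quantified by BCA, and equal amounts were run on 12% SDS-PAGE and transferred to PVDF. Membranes were blocked in 5% milk/TBST, probed overnight at 4 °C with primary antibodies (β-actin as reference), then with peroxidase secondary for 2 h. Bands were detected by chemiluminescence.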

L02 = assay: Cytotoxicity against human HL7702 cells after 48 hrs by MTT assay; format: cell-based; conditions: L02, 48 h; how it was run: as §1
NCI-H460 [4] = assay: Cell cycle arrest in human NCI-H460 cells assessed as accumulation at G2-phase at 10 uM after 48 hrs by propidium iodide staining based flow cytometric method (reference value: 2.37%); format: functional
HeLa [5] = assay: Resistant factor, ratio of IC50 for human HeLa/TR cells to IC50 for human HeLa cells; format: functional
How it was run: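 The resistance index is IC50 on the paclitaxel-resistant line divided by IC50 on the parental sensitive line (A549 or HeLa). Both IC50 values come from the 48 h, five-concentration growth assay with 570/630 nm absorbance read-out and Bliss-method calculation.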

NCI-H460 [6] = assay: Induction of apoptosis in human NCI-H460 cells assessed as upregulation of Bax expression after 48 hrs by Western blot method; format: functional, cell-based; how it was run: as §2
NCI-H460 [7] = assay: Disruption of mitochondrial membrane potential in human NCI-H460 cells assessed as intact mitochondrial membrane potential at 10 uM after 24 hrs by JC-1 staining based flow cytometric method (reference value: 11.9%); format: functional
How it was run: (§3)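 NCI-H460 cells were treated 24 h at 5 or 10 µM, with untreated cells as control. The medium was replaced, and the JC-1 probe was added 20 min later. Cells were then pelleted at 2000 rpm, washed twice in ice-cold PBS and analysed by flow cytometry with excitation at 488 nm and emission at 530 and 590 nm.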

HepG2 = assay: Cytotoxicity against human HepG2 cells after 48 hrs by MTT assay; format: functional, cell-based; conditions: HepG2, 48 h; how it was run: as §1
NCI-H460 [8] = assay: Induction of apoptosis in human NCI-H460 cells assessed as necrotic cells at 5 uM after 24 hrs by Annexin V-FITC/propidium iodide staining based flow cytometric method (reference value: 1.84%); format: functional
NCI-H460 [9] = assay: Induction of apoptosis in human NCI-H460 cells assessed as increase in cytochrome c release from mitochondria to cytosol after 48 hrs by Western blot method; format: functional, cell-based; how it was run: as §2
NCI-H460 [10] = assay: Induction of apoptosis in human NCI-H460 cells assessed as live cells at 10 uM after 24 hrs by Annexin V-FITC/propidium iodide staining based flow cytometric method (reference value: 95.8%); format: functional
NCI-H460 [11] = assay: Cell cycle arrest in human NCI-H460 cells assessed as accumulation at G2-phase at 5 uM after 48 hrs by propidium iodide staining based flow cytometric method (reference value: 2.37%); format: functional
NCI-H460 [12] = assay: Induction of apoptosis in human NCI-H460 cells assessed as late apoptotic cells at 10 uM after 24 hrs by Annexin V-FITC/propidium iodide staining based flow cytometric method (reference value: 0.839%); format: functional
NCI-H460 [13] = assay: Induction of apoptosis in human NCI-H460 cells assessed as early apoptotic cells at 5 uM after 24 hrs by Annexin V-FITC/propidium iodide staining based flow cytometric method (reference value: 1.55%); format: functional
SK-OV-3 = assay: Cytotoxicity against human SKOV3 cells after 48 hrs by MTT assay; format: functional, cell-based; conditions: SK-OV-3, 48 h; how it was run: as §1
NCI-H460 [14] = assay: Cell cycle arrest in human NCI-H460 cells assessed as accumulation at G1-phase at 10 uM after 48 hrs by propidium iodide staining based flow cytometric method (reference value: 75.84%); format: functional
NCI-H460 [15] = assay: Induction of apoptosis in human NCI-H460 cells assessed as down regulation of Bcl2 expression after 48 hrs by Western blot method; format: functional, cell-based; how it was run: as §2
NCI-H460 [16] = assay: Induction of apoptosis in human NCI-H460 cells assessed as live cells at 5 uM after 24 hrs by Annexin V-FITC/propidium iodide staining based flow cytometric method (reference value: 95.8%); format: functional
HeLa [17] = assay: Cytotoxicity against human HeLa cells after 48 hrs by MTT assay; format: functional, cell-based; how it was run: as §1
NCI-H460 [18] = assay: Disruption of mitochondrial membrane potential in human NCI-H460 cells after 24 hrs by JC-1 staining based flow cytometric method; format: functional, cell-based; how it was run: as §3
NCI-H460 [19] = assay: Induction of apoptosis in human NCI-H460 cells assessed as necrotic cells at 10 uM after 24 hrs by Annexin V-FITC/propidium iodide staining based flow cytometric method (reference value: 1.84%); format: functional
NCI-H460 [20] = assay: Disruption of mitochondrial membrane potential in human NCI-H460 cells assessed as intact mitochondrial membrane potential at 5 uM after 24 hrs by JC-1 staining based flow cytometric method (reference value: 11.9%); format: functional; how it was run: as §3
NCI-H460 [21] = assay: Induction of apoptosis in human NCI-H460 cells assessed as early apoptotic cells at 10 uM after 24 hrs by Annexin V-FITC/propidium iodide staining based flow cytometric method (reference value: 1.55%); format: functional
A549 = assay: Cytotoxicity against human A549 cells after 48 hrs by MTT assay; format: functional, cell-based; conditions: A549, 48 h; how it was run: as §1
NCI-H460 [22] = assay: Cytotoxicity against human NCI-H460 cells after 48 hrs by MTT assay; format: functional, cell-based; conditions: NCI-H460, 48 h; how it was run: as §1
NCI-H460 [23] = assay: Cell cycle arrest in human NCI-H460 cells assessed as increase in accumulation at G2-phase after 48 hrs by propidium iodide staining based flow cytometric method; format: functional
MGC-803 = assay: Cytotoxicity against human MGC803 cells after 48 hrs by MTT assay; format: functional, cell-based; conditions: MGC-803, 48 h; how it was run: as §1
NCI-H460 [24] = assay: Induction of apoptosis in human NCI-H460 cells after 24 hrs by Annexin V-FITC/propidium iodide staining based flow cytometric method; format: functional, cell-based
NCI-H460 [25] = assay: Cell cycle arrest in human NCI-H460 cells assessed as accumulation at S-phase at 10 uM after 48 hrs by propidium iodide staining based flow cytometric method (reference value: 21.79%); format: functional
NCI-H460 [26] = assay: Induction of apoptosis in human NCI-H460 cells assessed as increase in cleaved caspase-3 expression at 5 to 10 uM after 48 hrs by Western blot method; format: functional, cell-based; how it was run: as §2
T-24 = assay: Cytotoxicity against human T24 cells after 48 hrs by MTT assay; format: functional, cell-based; conditions: T-24, 48 h; how it was run: as §1

## COc1ccc(/C=C/C(=O)c2cc(OC)c(OC)c(OC)c2)cc1OCC(=O)Nc1ccccc1Cl
NCI-H460 [1]
  Activity: 59.12%
[2]
  IC50: 5.95 µM
NCI-H460 [3]
  Activity: Active
L02
  IC50: > 50 µM
NCI-H460 [4]
  Activity: 72.4%
HeLa [5]
  Ratio IC50: 1.31
NCI-H460 [6]
  Activity: Dose-dependent effect
NCI-H460 [7]
  Activity: 26.2%
HepG2
  IC50: 4.06 µM
NCI-H460 [8]
  Activity: 1.1%
NCI-H460 [9]
  Activity: Dose-dependent effect
NCI-H460 [10]
  Activity: 22.7%
NCI-H460 [11]
  Activity: 11.88%
NCI-H460 [12]
  Activity: 42.7%
NCI-H460 [13]
  Activity: 11.9%
SK-OV-3
  IC50: 6.28 µM
NCI-H460 [14]
  Activity: 1.95%
NCI-H460 [15]
  Activity: Dose-dependent effect
NCI-H460 [16]
  Activity: 83.6%
HeLa [17]
  IC50: 4.53 µM
NCI-H460 [18]
  Activity: Dose-dependent effect
NCI-H460 [19]
  Activity: 10.9%
NCI-H460 [20]
  Activity: 16.9%
NCI-H460 [21]
  Activity: 23.7%
A549
  IC50: 5.21 µM
NCI-H460 [22]
  IC50: 3.75 µM
NCI-H460 [23]
  Activity: Dose-dependent effect
MGC-803
  IC50: 8.42 µM
NCI-H460 [24]
  Activity: Dose-dependent effect
NCI-H460 [25]
  Activity: 20.81%
NCI-H460 [26]
  Activity: Active
T-24
  IC50: 5.8 µM

From ChEMBL document CHEMBL4028810, “Synthesis and biological evaluation of novel chalcone derivatives as a new class of microtubule destabilizing agents” (Eur J Med Chem, 2017)
